The list is not random: actives were taken first. Their share in the collection is about 4.3%.
SR-BI uptake up – activators of SR-BI mediated DiI-HDL uptake, primary screen, ldlA[mSR-BI] CHO cells, DiI fluorescence | 3 h; 100 = double the neutral-control signal | activation, % at 12.5 µM | 0.096% of 320,000 active;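 active means mean replicate activation of at least 60% and every replicate at or above 60%; inconclusive means mean or all-replicate condition met, but not both; inactive means mean below 60% and not all replicates reaching 60%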;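 further: 0% = median plate neutral-control signal and 100% = twice that signal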
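System: LDL receptor-deficient CHO ldlA cells overexpressing murine SR-BI | Timing: 3 h uptake period with compound, 37 °C | Medium: HEPES-buffered (25 mM, pH 7.4) F12 plus 0.5% BSA | Dosing: Single-point compound dose | Signal: Bottom-read fluorescence, 550/595 nm | Read-out: Retained DiI signal reflecting DiI-HDL uptake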
AHR activator – AHR activators, primary screen, cell-based, luminescence, luciferase reporter, human; AHR-responsive luciferase reporter cells; activation, % at 5 µM; 2.5% of 320,000 active; AID 2796, 2010; in the data active means activation above about 47%;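 further: 0% = vehicle wells and 100% = reference agonist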
Target sequence (P35869 whole entry, looked up): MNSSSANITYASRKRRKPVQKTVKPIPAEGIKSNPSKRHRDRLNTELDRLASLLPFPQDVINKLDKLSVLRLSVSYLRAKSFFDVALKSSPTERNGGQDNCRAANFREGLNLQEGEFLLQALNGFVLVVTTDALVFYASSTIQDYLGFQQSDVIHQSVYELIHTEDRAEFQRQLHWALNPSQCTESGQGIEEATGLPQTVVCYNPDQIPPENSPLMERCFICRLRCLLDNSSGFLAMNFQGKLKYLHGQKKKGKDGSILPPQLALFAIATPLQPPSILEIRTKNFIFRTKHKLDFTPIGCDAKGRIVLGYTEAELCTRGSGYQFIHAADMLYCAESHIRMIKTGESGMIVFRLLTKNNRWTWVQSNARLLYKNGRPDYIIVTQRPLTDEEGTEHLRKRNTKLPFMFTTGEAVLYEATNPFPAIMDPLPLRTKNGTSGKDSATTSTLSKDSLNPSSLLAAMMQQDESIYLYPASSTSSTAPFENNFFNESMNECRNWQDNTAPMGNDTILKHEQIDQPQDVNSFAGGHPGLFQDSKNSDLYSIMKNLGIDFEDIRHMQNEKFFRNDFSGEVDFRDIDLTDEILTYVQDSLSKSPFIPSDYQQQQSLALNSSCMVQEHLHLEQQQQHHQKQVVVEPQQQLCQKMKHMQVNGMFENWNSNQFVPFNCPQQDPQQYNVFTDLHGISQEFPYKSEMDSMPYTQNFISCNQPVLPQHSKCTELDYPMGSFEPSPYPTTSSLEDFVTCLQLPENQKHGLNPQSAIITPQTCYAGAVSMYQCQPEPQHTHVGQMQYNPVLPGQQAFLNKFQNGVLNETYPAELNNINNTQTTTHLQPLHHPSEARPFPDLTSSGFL
Lipid droplet – inhibitors of hepatocyte lipid droplet formation, primary screen, imaging, high-throughput imaging, BODIPY stain. 0.4% of 240,000 active. AML12 mouse hepatocytes, oleate lipid droplets. inhibition, % at 6.5 µM;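 active means lipid droplet intensity inhibited by at least 50%, with more than 500 cells counted; inconclusive means wells with under 300 cells, treated as cytotoxic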
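Assay system: AML12 mouse liver cells | Compound: 6.5 µM single-point dosing | Schedule: Overnight exposure | Technique: Fluorescence imaging, 20x objective, two fields per well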
SR-BI HDL uptake – inhibitors of SR-BI mediated HDL lipid uptake, primary screen, ldlA[mSR-BI] cells, fluorescence, single point | ldlA[mSR-BI] CHO cells, DiI-HDL uptake fluorescence, 3 h | inhibition, % at 12.5 µM | 0.96% of 320,000 active | AID 488896, 2010;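 active means mean replicate inhibition of at least 70% and a set share of replicates each scoring 70 or more; inconclusive means meets just one of the two criteria; inactive means fails both criteria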;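 further: 0% = median of neutral control wells and 100% = median of positive control wells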
Yeast superoxide – reduction of superoxide in aged yeast, primary screen, HTS; AID 2690, 2010; S. cerevisiae aged cells, superoxide DHE fluorescence; hits give low values; 0.18% of 330,000 active; superoxide response (% of plate mean), % at 10 µM;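 active means superoxide response under a set limit, about three screen SD below normal, cut at about 65% in these data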;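 further: yeast aged for seven days with compound at 30 °C before DHE staining; 100% = average MFI of all compound-treated wells on the plate with controls excluded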
SMARCA2 act – SMARCA2 (BRM) function activators, primary screen, cell-based, luminescence, high throughput | MG213 cells, MMTV-luciferase reporter, dexamethasone, overnight | activation, % at 9.1 µM | 1% of 370,000 active | AID 652017, 2013; in the data active means activation above about 7.8%;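 further: 0% = vehicle wells and 100% = reference activator wells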
Starred values were filed as active, the others as inactive.

What do the screens show for `COc1cc2c(cc1OC)C(=Cc1ccc(N(C)C)cc1)C=C2`?
SR-BI uptake up: -76; SR-BI HDL uptake: 76*; SMARCA2 act: 2

Results for CCOc1ccc(-n2c(SCC(=O)Nc3ccc(S(=O)(=O)Nc4nccs4)cc3)nnc2-c2ccc(C(C)(C)C)cc2)cc1 ?
SMARCA2 act: 0

What do the screens show for `CCOc1ccc(NC(=O)c2cc(OC)nc3ccccc23)cc1`?
SR-BI uptake up: -51; AHR activator: 65*; Lipid droplet: -102; SR-BI HDL uptake: 51; Yeast superoxide: 96; SMARCA2 act: -3

Results for O=C(c1ccc(N2CCCC2=O)cc1)N1CCN(c2ccccc2Cl)CC1 ?
SR-BI uptake up: -13; AHR activator: -1; SR-BI HDL uptake: 13; Yeast superoxide: 45*; SMARCA2 act: -1

How did COc1cc(-c2cnc3c(NC=O)cc(-c4ccc(S(C)(=O)=O)cc4)cn23)cc(OC)c1OC do in these assays?
SMARCA2 act: -4

What do the screens show for `Cn1ncc(Cl)c1C(=O)Nc1nc2ccc(Cl)cc2s1`?
SR-BI uptake up: -3; AHR activator: 60*; Lipid droplet: 16; SR-BI HDL uptake: 3; Yeast superoxide: 100; SMARCA2 act: 3

Results for CCN(CC)C(=N)/C(C#N)=N/Nc1ccc(C)cc1 ?
SR-BI uptake up: 0; AHR activator: 75*; Lipid droplet: -15; SR-BI HDL uptake: 0; Yeast superoxide: 111; SMARCA2 act: -4

How did N=c1n(CCN2CCCCC2)c2ccccc2n1CC(=O)c1cccc([N+](=O)[O-])c1 do in these assays?
SR-BI uptake up: -68; AHR activator: 46; Lipid droplet: -4; SR-BI HDL uptake: 68; Yeast superoxide: 103; SMARCA2 act: 8.6*

How did COc1cc2ccccc2cc1C(=O)Nc1ccccc1Cl do in these assays?
SR-BI uptake up: -50; AHR activator: 53*; Lipid droplet: -4; SR-BI HDL uptake: 50; Yeast superoxide: 110; SMARCA2 act: 5

Results for O=C1CSC(=S)N1c1ccc(F)cc1 ?
AHR activator: 0; Lipid droplet: -8; Yeast superoxide: 107

Results for N#CC1=C(N)Oc2c(ccc3ccccc23)C1c1ccsc1 (configuration not stated) ?
SR-BI uptake up: -35; AHR activator: 59*; SR-BI HDL uptake: 35; Yeast superoxide: 125; SMARCA2 act: 7

How did Cc1cccc(/C(N)=N/OC(=O)c2ccc(Br)o2)c1 do in these assays?
SR-BI uptake up: 6; AHR activator: 71*; Lipid droplet: -3; SR-BI HDL uptake: -6; Yeast superoxide: 92; SMARCA2 act: 5

What do the screens show for `CCOc1ccccc1NC(=O)NC(=O)N(C)S(=O)(=O)c1ccc(C)cc1`?
SR-BI uptake up: -26; AHR activator: 64*; Lipid droplet: -2; SR-BI HDL uptake: 26; Yeast superoxide: 110; SMARCA2 act: -1

What do the screens show for `CCCc1nc(NCCO)c(C#N)c2c1CCCC2`?
AHR activator: 5; Lipid droplet: -6; Yeast superoxide: 96; SMARCA2 act: 0

What do the screens show for `C=CCN=C1NC(c2ccccc2)C(C(=O)OC)=C(C)N1C` (configuration not stated)?
SMARCA2 act: 2

How did COc1cc(NCCC(=O)c2cccs2)c(OC)cc1Cl do in these assays?
SR-BI uptake up: -5; AHR activator: 51*; Lipid droplet: 15; SR-BI HDL uptake: 5; Yeast superoxide: 78; SMARCA2 act: -3

Results for Cc1ccc(NC(=O)c2cnc(N3CCN(c4ccccn4)CC3)c3ccccc23)c(Br)c1 ?
SR-BI uptake up: -78; AHR activator: 9; Lipid droplet: -2; SR-BI HDL uptake: 78*; Yeast superoxide: 102; SMARCA2 act: -5

How did CCCC(=O)Nc1cc(C)c2c(=O)oc3ccccc3c2n1 do in these assays?
AHR activator: 53*; Lipid droplet: 16; Yeast superoxide: 98; SMARCA2 act: -1

What do the screens show for `COc1ccccc1CCn1cnc(-c2ccccc2F)c1CC(C)C`?
SMARCA2 act: -6

How did COc1ccc(C(=O)NCC2CCN(C(=O)C(=O)c3cc4ccccc4o3)CC2)cc1 do in these assays?
SMARCA2 act: -4

How did Cc1ccc(NC(=S)Nc2ccc(-c3nnc4n3CCCCC4)cc2)cc1C do in these assays?
SMARCA2 act: -4

How did CN1Cc2nnn(Cc3ccccc3)c2-c2ccccc2S1(=O)=O do in these assays?
SMARCA2 act: -3

What do the screens show for `Brc1ccccc1C1Cc2nnccc2CN1` (configuration not stated)?
SMARCA2 act: 0

How did COC(=O)c1ccc(C=NNC(=O)c2cc(-c3ccc(C)c(C)c3)n[nH]2)cc1 do in these assays?
SMARCA2 act: 3

Results for Cc1ccc(NC(=O)CSc2nnc(-c3ccccc3F)n2-c2ccccc2)c(C)c1 ?
SMARCA2 act: -7

What do the screens show for `CCCCCCOc1ccc(N2C(=O)CC(SC(=NCC)NCC)C2=O)cc1` (configuration not stated)?
SR-BI uptake up: -10; AHR activator: 1; Lipid droplet: -1; SR-BI HDL uptake: 10; Yeast superoxide: 65*; SMARCA2 act: 0

What do the screens show for `COc1ccc2c(=O)c3ccccc3oc2c1`?
SR-BI uptake up: 7; AHR activator: 1; Lipid droplet: 7; SR-BI HDL uptake: -7; Yeast superoxide: 111; SMARCA2 act: 4

What do the screens show for `Cc1ccc(-c2nc(-c3cccnc3)sc2CC(=O)O)cc1`?
SR-BI uptake up: 29; AHR activator: -1; Lipid droplet: 1; SR-BI HDL uptake: -29; Yeast superoxide: 116; SMARCA2 act: -4

What do the screens show for `COC(=O)c1sc(NC(=O)COc2ccc(OC)cc2)nc1C`?
SR-BI uptake up: 4; AHR activator: 0; SR-BI HDL uptake: -4; Yeast superoxide: 86; SMARCA2 act: 1

Results for NC(=S)N/N=C/c1ccccc1[N+](=O)[O-] ?
SR-BI uptake up: -13; AHR activator: 0; Lipid droplet: -2; SR-BI HDL uptake: 13; Yeast superoxide: 103; SMARCA2 act: 0
